Experimental data: ChEMBL document CHEMBL3046413, “Synthesis and insecticidal activity of some novel fraxinellone-based esters” (2012)

Legend:
Format in all cases: functional
Mythimna separata [1] = assay: Insecticidal activity against Mythimna separata (Oriental armyworm) in wheat leaves assessed as mortality rate at 1 mg/mL at 25 degC measured after 35 days by leaf-dipping method relative to control; conditions: 840 h
In short: (§1)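 Leaf-dipping assay on pre-third-instar M. separata larvae. Compounds dissolved in acetone at 1 mg/mL; fresh wheat leaves dipped 3 s, then air-dried. Acetone-treated leaves served as control. 30 larvae per compound in groups of 10 per dish, with treated leaves replenished when consumed. After 48 h, larvae were switched to untreated fresh leaves. Corrected mortality = (T − C) × 100/(1 − C); three replicates.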

Mythimna separata [2] = assay: Insecticidal activity against Mythimna separata (Oriental armyworm) in wheat leaves assessed as mortality rate at 1 mg/mL at 25 degC measured after 25 days by leaf-dipping method relative to control; conditions: 600 h; in short: as §1
Mythimna separata [3] = assay: Insecticidal activity against Mythimna separata (Oriental armyworm) in wheat leaves assessed as mortality rate at 1 mg/mL at 25 degC measured after 10 days by leaf-dipping method relative to control; conditions: 240 h; in short: as §1

| Structure (SMILES) | mortality at 1000 µg/mL (Mythimna separata [1]) [%] | mortality at 1000 µg/mL (Mythimna separata [2]) [%] | mortality at 1000 µg/mL (Mythimna separata [3]) [%] |
| --- | --- | --- | --- |
| C[C@@]12CCCC(COC(=O)c3cccnc3)=C1C(=O)O[C@H]2c1ccoc1 | 51.9 | 44.4 | 27.6 |
| CC1=C2C(=O)O[C@@H](c3ccoc3)[C@]2(C)CC[C@H]1OC(=O)c1ccco1 | 51.9 | 40.7 | 31 |
| C[C@@]12CCCC(COC(=O)c3cccc([N+](=O)[O-])c3)=C1C(=O)O[C@H]2c1ccoc1 | 44.4 | 29.6 | 24.1 |
| CC1=C2C(=O)O[C@@H](c3ccoc3)[C@]2(C)CC[C@H]1OC(=O)c1ccc(C#N)cc1 | 55.6 | 48.1 | 20.7 |
| C[C@@]12CCCC(COC(=O)c3ccc([N+](=O)[O-])cc3)=C1C(=O)O[C@H]2c1ccoc1 | 40.7 | 33.3 | 13.8 |
| CC1=C2C(=O)O[C@@H](c3ccoc3)[C@]2(C)CC[C@H]1OC(=O)c1cccnc1 | 55.6 | 40.7 | 20.7 |
| CC1=C2C(=O)O[C@@H](c3ccoc3)[C@]2(C)CC[C@H]1O [4ALPHA-HYDROXYFRAXINELLONE] | 48.1 | 37 | 20.7 |
| CC1=C2C(=O)O[C@@H](c3ccoc3)[C@]2(C)CC[C@H]1OC(=O)COc1cccc2cccnc12 | 51.9 | 37 | 13.8 |
| CCCCCCCC(=O)O[C@@H]1CC[C@]2(C)C(=C1C)C(=O)O[C@H]2c1ccoc1 | 48.1 | 33.3 | 10.3 |
| CC1=C2C(=O)O[C@@H](c3ccoc3)[C@]2(C)CC[C@H]1OC(=O)Cc1ccccc1 | 44.4 | 37 | 31 |
| CC(=O)O[C@@H]1C[C@H](O)[C@@]23CO[C@@H](O)[C@]1(C)[C@@H]2C[C@@H](O)[C@]1(C)[C@@H]3C(=O)[C@H](OC(C)=O)[C@@]2(C)[C@H](c3ccoc3)C[C@H]3O[C@]321 [TOOSENDANIN] | 48.1 | 33.3 | 27.6 |
| C[C@@]12CCCC(COC(=O)c3ccccc3)=C1C(=O)O[C@H]2c1ccoc1 | 29.6 | 29.6 | 17.2 |
| C[C@@]12CCCC(COC(=O)c3ccc(C#N)cc3)=C1C(=O)O[C@H]2c1ccoc1 | 44.4 | 25.9 | 6.9 |
| CC1=C2C(=O)O[C@@H](c3ccoc3)[C@]2(C)CC[C@H]1OC(=O)c1ccc(F)cc1 | 63 | 51.9 | 24.1 |
| C[C@@]12CCCC(COC(=O)c3cccc(F)c3)=C1C(=O)O[C@H]2c1ccoc1 | 55.6 | 51.9 | 24.1 |
| CC1=C2C(=O)O[C@@H](c3ccoc3)[C@]2(C)CC[C@H]1OC(=O)Cc1cccc2ccccc12 | 51.9 | 29.6 | 10.3 |
| C[C@@]12CCCC(COC(=O)c3ccc(F)cc3)=C1C(=O)O[C@H]2c1ccoc1 | 51.9 | 40.7 | 10.3 |
| CC1=C2C(=O)O[C@@H](c3ccoc3)[C@]2(C)CC[C@H]1OC(=O)c1ccccc1 | 44.4 | 44.4 | 41.4 |
| C[C@@]12CCCC(CO)=C1C(=O)O[C@H]2c1ccoc1 | 40.7 | 29.6 | 10.3 |

| Structure (SMILES) | mortality at 1000 µg/mL (Mythimna separata [1]) [%] | mortality at 1000 µg/mL (Mythimna separata [2]) [%] | mortality at 1000 µg/mL (Mythimna separata [3]) [%] |
| --- | --- | --- | --- |
| CC1=C2C(=O)O[C@@H](c3ccoc3)[C@]2(C)CCC1 [FRAXINELLONE] | 44.4 | 33.3 | 20.7 |
| CCCCCCCC(=O)OCC1=C2C(=O)O[C@@H](c3ccoc3)[C@]2(C)CCC1 | 33.3 | 25.9 | 6.9 |
| C[C@@]12CCCC(COC(=O)Cc3cccc4ccccc34)=C1C(=O)O[C@H]2c1ccoc1 | 48.1 | 33.3 | 20.7 |
| C[C@@]12CCCC(COC(=O)c3ccc(Br)cc3)=C1C(=O)O[C@H]2c1ccoc1 | 33.3 | 29.6 | 24.1 |
| CC1=C2C(=O)O[C@@H](c3ccoc3)[C@]2(C)CC[C@H]1OC(=O)c1cccc(Br)c1 | 44.4 | 40.7 | 20.7 |
| CC1=C2C(=O)O[C@@H](c3ccoc3)[C@]2(C)CC[C@H]1OC(=O)c1cccc([N+](=O)[O-])c1 | 48.1 | 40.7 | 10.3 |
| C[C@@]12CCCC(COC(=O)c3ccncc3)=C1C(=O)O[C@H]2c1ccoc1 | 59.3 | 48.1 | 24.1 |
| C[C@@]12CCCC(COC(=O)Cc3ccccc3)=C1C(=O)O[C@H]2c1ccoc1 | 44.4 | 33.3 | 27.6 |
| COc1cccc2ccc(C(=O)O[C@@H]3CC[C@]4(C)C(=C3C)C(=O)O[C@H]4c3ccoc3)nc12 | 63 | 48.1 | 20.7 |
| C[C@@]12CCCC(COC(=O)c3cccc(Br)c3)=C1C(=O)O[C@H]2c1ccoc1 | 33.3 | 25.9 | 13.8 |
| CC1=C2C(=O)O[C@@H](c3ccoc3)[C@]2(C)CC[C@H]1OC(=O)c1cccc(F)c1 | 44.4 | 29.6 | 24.1 |
| Cc1ccc(C(=O)OCC2=C3C(=O)O[C@@H](c4ccoc4)[C@]3(C)CCC2)cc1 | 29.6 | 29.6 | 17.2 |
| C[C@@]12CCCC(COC(=O)c3ccc(Cl)cc3)=C1C(=O)O[C@H]2c1ccoc1 | 40.7 | 25.9 | 6.9 |
| CCCCCCCCCCC(=O)O[C@@H]1CC[C@]2(C)C(=C1C)C(=O)O[C@H]2c1ccoc1 | 48.1 | 40.7 | 20.7 |
| CC1=C2C(=O)O[C@@H](c3ccoc3)[C@]2(C)CC[C@H]1OC(=O)c1ccncc1 | 66.7 | 48.1 | 24.1 |
| CC1=C2C(=O)O[C@@H](c3ccoc3)[C@]2(C)CC[C@H]1OC(=O)c1ccc(Cl)cc1 | 40.7 | 33.3 | 20.7 |
| CC1=C2C(=O)O[C@@H](c3ccoc3)[C@]2(C)CC[C@H]1OC(=O)c1ccc(C)cc1 | 40.7 | 40.7 | 24.1 |
| CC1=C2C(=O)O[C@@H](c3ccoc3)[C@]2(C)CC[C@H]1OC(=O)c1ccc([N+](=O)[O-])cc1 | 51.9 | 40.7 | 27.6 |
| CC1=C2C(=O)O[C@@H](c3ccoc3)[C@]2(C)CC[C@H]1OC(=O)c1ccc(Br)cc1 | 37 | 25.9 | 24.1 |
